Experiment [1] deals with AmpC (Escherichia coli) (UniProt Q83TT7). The experiment is described as follows: Aggregation based inhibition of Escherichia coli AmpC assessed as increase in deuteration of AmpC peptide fragment spanning 109-128 amino acid sequence after 1 hr by hydrogen-deuterium exchange mass spectrometry relative to control. Put shortly: (§1)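 AmpC β-lactamase diluted from a 215 μM stock (50 mM KPi, pH 7.0) into deuterated 50 mM MOPS in D2O, pH 7.0. Final enzyme was 0.16 μM with 100 μM aggregator (0.5% DMSO) or 16 μM without. Aggregate samples were centrifuged 16000g for 5 min and the pellet kept. Triton X-100 was added to release enzyme. Samples were quenched with ice-cold 0.1% TFA pH 2.5, digested on immobilized pepsin 5 min on ice, then analysed by chilled fast-gradient LC-MS. Deuterium uptake is centroid mass shift versus the undeuterated control, not corrected for back exchange. Ratio is inhibited over uninhibited, from three replicates.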
Chain of AmpC (Escherichia coli) (Q83TT7 as listed by the source): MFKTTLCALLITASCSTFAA

The target is the same in experiment [2]. The experiment is described as follows: Aggregation based inhibition of Escherichia coli AmpC assessed as increase in deuteration of AmpC peptide fragment spanning 8-18 amino acid sequence after 1 hr by hydrogen-deuterium exchange mass spectrometry relative to control. Put shortly:
as §1

For experiment [3] the target is unchanged. The experiment is described as follows: Aggregation based inhibition of Escherichia coli AmpC assessed as increase in deuteration of AmpC peptide fragment spanning 323-332 amino acid sequence after 1 hr by hydrogen-deuterium exchange mass spectrometry relative to control. A digest of the protocol: as §1
Experiment [4] has the same target. The experiment is described as follows: Aggregation based inhibition of Escherichia coli AmpC assessed as increase in deuteration of AmpC peptide fragment spanning 132-146 amino acid sequence after 10 mins by hydrogen-deuterium exchange mass spectrometry relative to control. Put shortly:
as §1

The target is the same in experiment [5]. The experiment is described as follows: Aggregation based inhibition of Escherichia coli AmpC assessed as increase in deuteration of AmpC peptide fragment spanning 42-56 amino acid sequence after 10 mins by hydrogen-deuterium exchange mass spectrometry relative to control. Put shortly: as §1
For experiment [6] the target is unchanged. The experiment is described as follows: Aggregation based inhibition of Escherichia coli AmpC assessed as increase in deuteration of AmpC peptide fragment spanning 336-350 amino acid sequence after 10 mins by hydrogen-deuterium exchange mass spectrometry relative to control. A digest of the protocol: as §1
Experiment [7] has the same target. The experiment is described as follows: Aggregation based inhibition of Escherichia coli AmpC assessed as solvent accessibility of AmpC peptide fragment spanning 323-332 amino acid sequence by measuring ratio of side chain surface area to random coil values per amino acid reside by hydrogen-deuterium exchange mass spectrometry relative to control. More on the design: scale not given: the % may be the effect or the level left. A digest of the protocol:
(§2)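 Side-chain solvent accessibility per peptide was calculated from the structure with a 1.4 Å probe radius and default atomic radii and solvation parameters. Each value is the average over residues of the side-chain surface area relative to its random-coil value. Above 50% is exposed; below 20% is buried.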

For experiment [8] the target is unchanged. The experiment is described as follows: Aggregation based inhibition of Escherichia coli AmpC assessed as increase in deuteration of AmpC peptide fragment spanning 271-289 amino acid sequence after 8 hrs by hydrogen-deuterium exchange mass spectrometry relative to control. A digest of the protocol:
as §1

The target is the same in experiment [9]. The experiment is described as follows: Aggregation based inhibition of Escherichia coli AmpC assessed as solvent accessibility of AmpC peptide fragment spanning 291-322 amino acid sequence by measuring ratio of side chain surface area to random coil values per amino acid reside by hydrogen-deuterium exchange mass spectrometry relative to control. More on the design: scale not given: the % may be the effect or the level left. A digest of the protocol:
as §2

Experiment [10] shares this target. The experiment is described as follows: Aggregation based inhibition of Escherichia coli AmpC assessed as increase in deuteration of AmpC peptide fragment spanning 42-56 amino acid sequence after 8 hrs by hydrogen-deuterium exchange mass spectrometry relative to control. A digest of the protocol: as §1
The target is the same in experiment [11]. The experiment is described as follows: Aggregation based inhibition of Escherichia coli AmpC assessed as solvent accessibility of AmpC peptide fragment spanning 243-250 amino acid sequence by measuring ratio of side chain surface area to random coil values per amino acid reside by hydrogen-deuterium exchange mass spectrometry relative to control. More on the design: scale not given: the % may be the effect or the level left. Put shortly: as §2

Experiment [12] has the same target. The experiment is described as follows: Aggregation based inhibition of Escherichia coli AmpC assessed as increase in deuteration of AmpC peptide fragment spanning 109-128 amino acid sequence after 10 mins by hydrogen-deuterium exchange mass spectrometry relative to control. Put shortly: as §1
Experiment [13] has the same target. The experiment is described as follows: Aggregation based inhibition of Escherichia coli AmpC assessed as increase in deuteration of AmpC peptide fragment spanning 291-322 amino acid sequence after 10 mins by hydrogen-deuterium exchange mass spectrometry relative to control. A digest of the protocol:
as §1

The target is the same in experiment [14]. The experiment is described as follows: Aggregation based inhibition of Escherichia coli AmpC assessed as increase in deuteration of AmpC peptide fragment spanning 271-289 amino acid sequence after 10 mins by hydrogen-deuterium exchange mass spectrometry relative to control. A digest of the protocol:
as §1

For experiment [15] the target is unchanged. The experiment is described as follows: Aggregation based inhibition of Escherichia coli AmpC assessed as increase in deuteration of AmpC peptide fragment spanning 323-332 amino acid sequence after 10 mins by hydrogen-deuterium exchange mass spectrometry relative to control. A digest of the protocol: as §1
For experiment [16] the target is unchanged. The experiment is described as follows: Inhibition of Escherichia coli AmpC assessed as induction of protein unfolding measured by trypsin mediated degradation of compound-AmpC enzyme complex at 100 uM after 4 hrs by gel electrophoresis. Put shortly:
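AmpC (0.5 μM) was preincubated 5 min with or without 100 μM aggregator in 50 mM KPi, pH 7.0, 1% DMSO final. Trypsin (0.01 or 0.025 mg/mL) was then added, and digestion ran at room temperature for 0, 15, 30 min, 1 h or 4 h. Samples were boiled in DTT-containing loading buffer and the AmpC band was followed by SDS-PAGE.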

Experiment [17] shares this target. The experiment is described as follows: Aggregation based inhibition of Escherichia coli AmpC assessed as solvent accessibility of AmpC peptide fragment spanning 109-128 amino acid sequence by measuring ratio of side chain surface area to random coil values per amino acid reside by hydrogen-deuterium exchange mass spectrometry relative to control. More on the design: scale not given: the % may be the effect or the level left. Put shortly:
as §2

Experiment [18] has the same target. The experiment is described as follows: Aggregation based inhibition of Escherichia coli AmpC assessed as increase in deuteration of AmpC peptide fragment spanning 323-332 amino acid sequence after 8 hrs by hydrogen-deuterium exchange mass spectrometry relative to control. A digest of the protocol:
as §1

For experiment [19] the target is unchanged. The experiment is described as follows: Aggregation based inhibition of Escherichia coli AmpC assessed as increase in deuteration of AmpC peptide fragment spanning 336-350 amino acid sequence after 1 hr by hydrogen-deuterium exchange mass spectrometry relative to control. Put shortly:
as §1

Experiment [20] shares this target. The experiment is described as follows: Aggregation based inhibition of Escherichia coli AmpC assessed as increase in deuteration of AmpC peptide fragment spanning 105-128 amino acid sequence after 8 hrs by hydrogen-deuterium exchange mass spectrometry relative to control. A digest of the protocol:
as §1

Each structure is given as a SMILES string. Calls of active or inactive are those of the source. The rule behind the calls is not given here.

Consider `CC(=O)c1c(O)c(C)c(O)c(Cc2c(O)c3c(c(C(=O)/C=C/c4ccccc4)c2O)OC(C)(C)C=C3)c1O`, for which the fold change (FC) is 2.5 on AmpC (Escherichia coli) [1]; 2.3 at AmpC (Escherichia coli) [2]; 3 at AmpC (Escherichia coli) [3]; 2.6 on AmpC (Escherichia coli) [4]; 1.9 on AmpC (Escherichia coli) [5]; 1.7 on AmpC (Escherichia coli) [6]. Further, the fold change (FC) came out at 1.4 on AmpC (Escherichia coli) [8]; 1.8 on AmpC (Escherichia coli) [10]; 1.5 on AmpC (Escherichia coli) [12]; 1.6 at AmpC (Escherichia coli) [13]; 1.4 at AmpC (Escherichia coli) [14]; 1.3 on AmpC (Escherichia coli) [15]. The fold change (FC) on AmpC (Escherichia coli) [18] was found to be 2.7; on AmpC (Escherichia coli) [19], 3.7; on AmpC (Escherichia coli) [20] it was 1.8. Also, the Activity turned out to be 11.8% at AmpC (Escherichia coli) [7], 22.3% on AmpC (Escherichia coli) [9], 20.7% at AmpC (Escherichia coli) [11] and 36.9% at AmpC (Escherichia coli) [17]. On AmpC (Escherichia coli) [16], the outcome was Active.

These data come from ChEMBL document CHEMBL1153954, “Promiscuous aggregate-based inhibitors promote enzyme unfolding” (J Med Chem, 2009).
